“Also recorded” adds a separate entry of the source. Like-named read-outs stand apart in the source and are kept apart here. Values belong to the compound of their own block, whether it stands above or below them.
What was measured:
human arginase I = target: T1, human arginase I (Homo sapiens, UniProt P05089); test: Fixed-point kinetic assay with [14C-guanidino]-L-arginine; format: biochemical; conditions: for mode of inhibition: from Lineweaver-Burk plots
T1 sequence (P05089 1-322): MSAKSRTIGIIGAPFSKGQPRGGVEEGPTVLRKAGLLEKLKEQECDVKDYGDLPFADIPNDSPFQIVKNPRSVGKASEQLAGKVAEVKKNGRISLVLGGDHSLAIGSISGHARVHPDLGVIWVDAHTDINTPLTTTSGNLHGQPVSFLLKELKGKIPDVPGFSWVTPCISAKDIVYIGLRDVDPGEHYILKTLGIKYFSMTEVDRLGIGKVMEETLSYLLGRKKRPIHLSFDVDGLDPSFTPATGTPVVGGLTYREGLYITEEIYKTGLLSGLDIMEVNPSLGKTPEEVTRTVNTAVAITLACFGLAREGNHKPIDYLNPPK
Summary of the method: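 Affinity derived from a replot of v0/vi (velocity without/with inhibitor) against inhibitor concentration. Mode of inhibition (competitive or noncompetitive) assigned from Lineweaver-Burk plots at several inhibitor concentrations.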

[1] = system: airways hyperresponsiveness in OVA/OVA Balb/C mice; format: in vivo, mouse
Summary of the method: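 Female Balb/C mice (6–8 weeks) were sensitized i.p. with 25 μg OVA plus 1 mg aluminium hydroxide on days 0 and 7, then given nebulized 6% OVA in PBS, or PBS, 25 min/day on days 14–20. On day 21: ketamine/xylazine anaesthesia, intubation, FlexiVent ventilation.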

[2] = system: airways hyperresponsiveness in OVA/OVA Balb/C mice; conditions: cited from earlier work
[3] = OVA/OVA mice, nebulized 80 μg/g

SMILES: Nc1ncc(C[C@H](N)C(=O)O)[nH]1 [2AH, L-2-aminohistidine]
mode of inhibition (human arginase I): noncompetitive

SMILES: Nc1ncc(CCCC(N)C(=O)O)[nH]1 (stereo not shown) [A4P, 2-amino-5-(2-aminoimidazol-4-yl)-pentanoic acid]
inhibitory activity (human arginase I; enzymological assay): lacks inhibitory activity

SMILES: Nc1ncc(CC[C@H](N)C(=O)O)[nH]1 [AHH, 2-aminohomohistidine]
mode of inhibition (human arginase I): competitive

SMILES: N[C@@H](CSCCB(O)O)C(=O)O [BEC, S-(2-boronoethyl)-L-cysteine]
airways hyperresponsiveness ([2]; murine models of allergic airways inflammation ref 8a): reduces | maximum central airways responsiveness (RN max) to methacholine ([2]; same model, earlier study ref 8a): attenuates

The next lines start with results.

mode of inhibition (human arginase I): noncompetitive
SMILES: Nc1ncc[nH]1 [2-Aminoimidazole, reference compound]

mode of inhibition (human arginase I): competitive
SMILES: Nc1nccn1CCC[C@H](N)C(=O)O [A1P, 2-(S)-amino-5-(2-aminoimidazol-1-yl)-pentanoic acid]
maximum resistance of the central airways (RN) following methacholine challenge [1, 3]: significantly attenuated; also recorded: notably decreased | total resistance of the respiratory system (R) following methacholine challenge [1, 3]: attenuated significantly | airways hyperresponsiveness ([1]; murine model of allergic airways inflammation): significantly attenuates; also recorded: significantly reduces

From PMC2874077 (Journal of medicinal chemistry, 2010)
